Compound activity as filed in PubChem BioAssay.
The list is a sample of the results.
Apaf1 activ – activators of human Apaf-1 apoptosome, primary screen, biochemical, DEVD-Rh110 fluorescence, uHTS | Apaf-1 apoptosome caspase-3 activation; stronger effect = lower value | activity change, negative = activation, % at 20 µM | 0.31% of 330,000 active | AID 489031, 2010;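 active = activity change at or below -40% at 20 µM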
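system = biochemical Apaf-1 apoptosome reconstitution | buffer or medium = 20 mM HEPES pH 7.5 with CHAPS, BSA | also added = dATP and cytochrome c as apoptosome triggers, (Z-DEVD)2-Rh110 substrate | incubation = 30 min compound preincubation and 50 min reaction, both room temperature | measured by = fluorescence, 540 nm emission, 480 nm excitation | read-out basis = Caspase-3 cleavage activity downstream of Apaf-1 activation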
Rh110 interf act – Rh110 fluorescence interference by putative Apaf-1 activators, confirmation, artefact control for Apaf-1 activator project, biochemical, 20 µM; shares compounds with Apaf1 activ; quenched caspase reaction, Ex480/Em540; fluorescence interference (activity change), % at 20 µM, hits read low; 980 tested, under 10 active;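 active = mean activity change at or below -40% when tested at 20 µM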
Apaf-1 act conf2 – Apaf-1 activators, single-dose retest, confirmation, biochemical, fluorescence, DEVD-Rh110, 20 µM; reconstituted apoptosome caspase-3 activity; stronger effect = lower value; activity change, negative = activation, % at 20 µM; shares compounds with Apaf1 activ; 5% of 980 active;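 active = mean activity change at or below -40%, meaning activation of 40% or more, at 20 µM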
Apaf1 act interf – fluorescence interference of Apaf-1 activator hits, dose response, artefact control for Apaf-1 activator project; shares compounds with Apaf1 activ; fluorescence interference counterscreen, Apaf-1 activator assay; EC50, µM; 55 tested, under 10 active; call rule not given here
Numbers stand for hits; – = inactive; · = no result given.

SMILES	Apaf1 activ	Rh110 interf act	Apaf-1 act conf2	others
COc1cc(C)c2c(c1C=O)Oc1c(c(C)c(O)c3c1C(O)OC3=O)OC2=O (configuration not stated)	–	·	·
COc1ccc(-c2[nH]nc3oc(=O)cc(C)c23)cc1	-135	–	–
CSc1nc(NC(C)(C)C)nc(Oc2ccc(=O)n(C)n2)n1	-55	–	–
Cc1ccc(SC2=C(Sc3ccc(C)cc3)C(=O)c3ccccc3C2=O)cc1	–	·	·
COc1cccc(NC(=O)c2cc(C(=O)Nc3cccc(OC)c3)n(C)n2)c1	–	·	·
COc1ccc(CCN(C)C(=O)c2cccc(S(=O)(=O)NCc3ccccc3)c2)cc1OC	–	·	·
COc1ccc2c(c1)Cc1sc(NC(=O)c3ccccc3)nc1-2	–	·	·
CCc1ccccc1OCC(=O)Nc1ccc(N2CCCC2)cc1C	–	·	·
CCCCCc1ccc(OCCC[n+]2ccccc2)c(CCCCC)c1	–	·	·
CCOC(=O)C1CCN(C(=O)c2ccccc2NS(=O)(=O)c2ccccc2)CC1	-496	–	–
Nc1c2c(nc3ccccc13)CCCC2	–	·	·
Cc1ccc(C(=O)N/C(=C\c2ccc(-c3ccccc3[N+](=O)[O-])o2)C(=O)NCCCN(C)C)cc1	–	·	·
N=c1n(CC(=O)c2ccc(Br)cc2)c2ccccc2n1Cc1ccccc1	–	·	·
CC(C)(C)NC[C@H](O)COc1nsnc1N1CCOCC1	–	·	·
O=C(O)CCCNc1cc(N2CCN(C(=O)c3ccco3)CC2)c2noc3c2c1C(=O)c1ccccc1-3	–	·	·
CCN(c1ccccc1)S(=O)(=O)c1ccc(Cl)c(NC(=O)CN2CCN(C)CC2)c1	–	·	·
CCCN(CC1CC1)c1nc(N)c2c(N)nc(OC)cc2c1C#N	–	·	·
CS(=O)(=O)NN1C(=O)c2ccccc2NC1c1ccccc1O (configuration not stated)	-64.1	–	–
CCOC(=O)c1c(NC(=O)CN2CCN(C(=O)c3ccco3)CC2)sc2c1CCCC2	–	·	·
C=C[C@@H]1CN2CCC1C[C@@H]2[C@@H](O)c1ccnc2ccc(OC)cc12 (some centres not stated)	–	·	·
Cc1ccccc1N=Cc1cccc(O)c1O	–	·	·
CC(C)N(C(=O)Nc1ccc2nsnc2c1)C(C)C	–	·	·
CC(C)N1CCc2c(sc(NC(=O)c3cc(-c4cccs4)nc4ccccc34)c2C(N)=O)C1	–	·	·
Nc1ccc(N2CCOCC2)c2nonc12	–	·	·
CN(C)C(=O)c1ccc(NC(=O)c2sccc2-c2ccccc2)cc1	–	·	·
SMILES	Apaf1 activ	Rh110 interf act	Apaf-1 act conf2	others
CC1=NN(c2ccccc2)C(=O)/C1=C/c1ccc(Cl)cc1	–	·	·
CN1CCN(c2ccc(NC(=O)c3cc(S(N)(=O)=O)ccc3N3CCOCC3)cc2)CC1	–	·	·
Cc1c(C)n(CC(O)CN2CCN(C)CC2)c2ccccc12 (configuration not stated)	-67	–	–
CCC1Nc2ncnc(N3CCN(c4ccccc4)CC3)c2N(Cc2ccccc2)C1=O (configuration not stated)	–	·	·
COc1ccc(-c2coc3c(CN4CCCCC4)c(O)c(CN4CCCCC4)c(O)c3c2=O)cc1	–	·	·
CC(C)CC(=O)NC(=S)Nc1ccccc1F	-79.7	–	–
COc1cc(/C=C2/C(=O)N(c3ccc([N+](=O)[O-])cc3)N=C2N2CCOCC2)ccc1O	–	·	·
CCOc1ccc(Cc2nnc(SCC(=O)Nc3ccc(C(C)=O)cc3)[nH]c2=O)cc1	-416	–	–
COc1cc(NC(C)CCCN)c2ncccc2c1Oc1ccccc1 (configuration not stated)	–	·	·
CCOC(=O)c1sc2nc3c(SCC(=O)O)cc(C(=O)c4ccccc4O)cn3c(=O)c2c1C	-189	–	–
Cc1noc(C)c1S(=O)(=O)N1CCN(C(c2ccccc2)c2ccc(Cl)cc2)CC1 (configuration not stated)	-108	·	·
O=C(Nc1ccncc1)c1cc(-c2cccc(Br)c2)nc2ccccc12	–	·	·
C/C(=N\NC(=O)Cn1ccc(C(F)(F)F)n1)c1ccc2c(c1)OCO2	-134	–	–
O=c1[nH]c2ccc(S(=O)(=O)Nc3ccc(-c4nnc5n4CCCCC5)cc3)cc2o1	-153.8	–	–
CC1(C(=O)NC2CCCC2)CCC(=O)N1Cc1ccccc1Cl (configuration not stated)	-105.6	–	–
CC1CN(Cc2c(O)ccc3c2oc(=O)c2ccccc23)CC(C)O1 (configuration not stated)	–	·	·
Cc1[nH]n(-c2ccccc2)c(=O)c1C(c1cccc([N+](=O)[O-])c1O)c1c(C)[nH]n(-c2ccccc2)c1=O	–	·	·
Clc1ccc(-c2ccc(CNCC3CCCO3)o2)cc1 (configuration not stated)	-131	–	–
COc1ccc(-c2oc3ncnc(NCCN4CCOCC4)c3c2-c2ccc(OC)cc2)cc1	–	·	·
O=C(NCc1nc2ccccc2[nH]1)C1=C[C@H](c2ccccc2)C[C@H](OCc2ccc(CO)cc2)O1	-127.3	–	–
CN(C=[N+](C)C)c1cccc2c1C(=O)c1ccccc1C2=O	–	·	·
O=C(NC1=C(Nc2ccc(Cl)cc2)C(=O)c2ccccc2C1=O)c1ccccc1	–	·	·
COc1ccc(-c2nc(-c3ccccc3)c(-c3cccs3)[nH]2)cc1OC	-373	–	–
O=C1/C(=C\c2ccc(-c3ccccc3[N+](=O)[O-])o2)C(c2ccccc2)=NN1c1ccccc1	–	·	·
CCC(=O)NC1=C(Cl)C(=O)C(NC(=O)CC)=C(Cl)C1=O	–	·	·
SMILES	Apaf1 activ	Rh110 interf act	Apaf-1 act conf2	others
CC(=O)[C@]1(O)Cc2c(O)c3c(c(O)c2[C@@H](O[C@H]2C[C@H](N)[C@H](O)[C@H](C)O2)C1)C(=O)c1ccccc1C3=O	–	·	·
O=C1OC(Nc2ccc3ncccc3c2)c2ccccc21 (configuration not stated)	–	·	·
COc1cc2c(C#N)c(N3CCCCC3)nc(N)c2c(N)n1	–	·	·
Cc1ccc(CN(C)C(=O)CSc2nnc3n2CCCCC3)c(C)c1	-42	–	–
CC(=O)c1cccc(NC(=S)Nc2cccc3ccccc23)c1	–	·	·
CCN(CC)C(=O)C1CCCN(C(=O)Nc2ccc3nsnc3c2)C1 (configuration not stated)	–	·	·
CCOC(=O)c1c(NC(=O)c2cccs2)sc(C)c1CC	–	·	·
C#CCOCCOCCOCCNc1nc(N2CCN(C(=O)CCCCCCCCCCNC(=O)[C@H]([C@@H](C)CC)n3cc(CCCCN=C(N)N)nn3)CC2)nc(N2CCN(C(=O)CCCCCCCCCCNC(=O)[C@H](CCCCN)n3cc(C)nn3)CC2)n1	–	·	·
N#C/C(=C\c1ccc(OCc2ccc(Cl)cc2)cc1)C(=O)Nc1cccc(C(=O)O)c1	-202	–	-71	Apaf1 act interf=–
